According to ChEMBL document CHEMBL3271984, “Antifungal activity of 4-substituted crotonic acid esters” (1976):
≈ marks a conversion by molar mass, not a printed value. Calls of active or inactive are those of the source. No cut-off for these calls is given here.

Legend:
Candida albicans [1] = assay: Antifungal activity against Candida albicans ATCC 10231 incubated for 20 hrs; type: functional, organism-based
Aspergillus niger [2] = assay: Antifungal activity against Aspergillus niger ATCC 1004 incubated for 5 days; type: functional, organism-based
Mucor mucedo [3] = assay: Antifungal activity against Mucor mucedo ATCC 7941 incubated for 20 hrs; type: functional, organism-based
[4] = tested on: Trichophyton mentagrophytes; assay: Antifungal activity against Trichophyton mentagrophytes ATCC 9129 incubated for 5 days; type: functional, organism-based
Candida albicans [5] = assay: Antifungal activity against Candida albicans ATCC 10231 assessed as growth inhibition at pH 7 incubated for 20 hrs in presence of 10% beef serum; type: functional; conditions: for MIC: ATCC 10231, 20 h, read-out: MIC100
In short: (§1)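 Agar dilution in Sabouraud dextrose agar at pH 5.6 or 7.0, with or without 10% beef serum. C. albicans and M. mucedo were incubated 20 h at 37°; A. niger and T. mentagrophytes 5 days at 28°. The value is the minimal µg/ml giving 100% inhibition. Steps were 1 µg/ml up to 10, 2 up to 20, then 10 up to 100 µg/ml maximum.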

Candida albicans [6] = assay: Antifungal activity against Candida albicans ATCC 10231 assessed as growth inhibition at pH 5.6 incubated for 20 hrs in absence of 10% beef serum; type: functional; conditions: for MIC: ATCC 10231, 20 h, read-out: MIC100; in short: as §1
Candida albicans [7] = assay: Antifungal activity against Candida albicans ATCC 10231 assessed as growth inhibition at pH 5.6 incubated for 20 hrs in presence of 10% beef serum; type: functional; conditions: for MIC: ATCC 10231, 20 h, read-out: MIC100; in short: as §1
Candida albicans [8] = assay: Antifungal activity against Candida albicans ATCC 10231 assessed as growth inhibition at pH 7 incubated for 20 hrs in absence of 10% beef serum; type: functional; conditions: for MIC: ATCC 10231, 20 h, read-out: MIC100; in short: as §1
Aspergillus niger [9] = assay: Antifungal activity against Aspergillus niger ATCC 1004 assessed as growth inhibition at pH 5.6 incubated for 5 days in absence of 10% beef serum; type: functional; conditions: for MIC: ATCC 1004, 120 h, read-out: MIC100; in short: as §1
Aspergillus niger [10] = assay: Antifungal activity against Aspergillus niger ATCC 1004 assessed as growth inhibition at pH 5.6 incubated for 5 days in presence of 10% beef serum; type: functional; conditions: for MIC: ATCC 1004, 120 h, read-out: MIC100; in short: as §1
Aspergillus niger [11] = assay: Antifungal activity against Aspergillus niger ATCC 1004 assessed as growth inhibition at pH 7 incubated for 5 days in absence of 10% beef serum; type: functional; conditions: for MIC: ATCC 1004, 120 h, read-out: MIC100; in short: as §1
Aspergillus niger [12] = assay: Antifungal activity against Aspergillus niger ATCC 1004 assessed as growth inhibition at pH 7 incubated for 5 days in presence of 10% beef serum; type: functional; conditions: for MIC: ATCC 1004, 120 h, read-out: MIC100; in short: as §1
Mucor mucedo [13] = assay: Antifungal activity against Mucor mucedo ATCC 7941 assessed as growth inhibition at pH 5.6 incubated for 20 hrs in absence of 10% beef serum; type: functional; conditions: for MIC: ATCC 7941, 20 h, read-out: MIC100; in short: as §1
Mucor mucedo [14] = assay: Antifungal activity against Mucor mucedo ATCC 7941 assessed as growth inhibition at pH 5.6 incubated for 20 hrs in presence of 10% beef serum; type: functional; conditions: for MIC: ATCC 7941, 20 h, read-out: MIC100; in short: as §1
Mucor mucedo [15] = assay: Antifungal activity against Mucor mucedo ATCC 7941 assessed as growth inhibition at pH 7 incubated for 20 hrs in absence of 10% beef serum; type: functional; conditions: for MIC: ATCC 7941, 20 h, read-out: MIC100; in short: as §1
Mucor mucedo [16] = assay: Antifungal activity against Mucor mucedo ATCC 7941 assessed as growth inhibition at pH 7 incubated for 20 hrs in presence of 10% beef serum; type: functional; conditions: for MIC: ATCC 7941, 20 h, read-out: MIC100; in short: as §1
[17] = tested on: Trichophyton mentagrophytes; assay: Antifungal activity against Trichophyton mentagrophytes ATCC 9129 assessed as growth inhibition at pH 5.6 incubated for 5 days in absence of 10% beef serum; type: functional; conditions: for MIC: ATCC 9129, 120 h, read-out: MIC100; in short: as §1
[18] = tested on: Trichophyton mentagrophytes; assay: Antifungal activity against Trichophyton mentagrophytes ATCC 9129 assessed as growth inhibition at pH 5.6 incubated for 5 days in presence of 10% beef serum; type: functional; conditions: for MIC: ATCC 9129, 120 h, read-out: MIC100; in short: as §1
[19] = tested on: Trichophyton mentagrophytes; assay: Antifungal activity against Trichophyton mentagrophytes ATCC 9129 assessed as growth inhibition at pH 7 incubated for 5 days in absence of 10% beef serum; type: functional; conditions: for MIC: ATCC 9129, 120 h, read-out: MIC100; in short: as §1
[20] = tested on: Trichophyton mentagrophytes; assay: Antifungal activity against Trichophyton mentagrophytes ATCC 9129 assessed as growth inhibition at pH 7 incubated for 5 days in presence of 10% beef serum; type: functional; conditions: for MIC: ATCC 9129, 120 h, read-out: MIC100; in short: as §1

MIC (Candida albicans [5]) [µg/mL] | MIC (Candida albicans [6]) [µg/mL] | MIC (Candida albicans [7]) [µg/mL] | MIC (Candida albicans [8]) [µg/mL] | MIC (Aspergillus niger [9]) [µg/mL] | MIC (Aspergillus niger [10]) [µg/mL] | MIC (Aspergillus niger [11]) [µg/mL] | MIC (Aspergillus niger [12]) [µg/mL] | MIC (Mucor mucedo [13]) [µg/mL] | MIC (Mucor mucedo [14]) [µg/mL] | MIC (Mucor mucedo [15]) [µg/mL] | MIC (Mucor mucedo [16]) [µg/mL] | MIC [17] [µg/mL] | MIC [18] [µg/mL] | MIC [19] [µg/mL] | MIC [20] [µg/mL] | Structure (SMILES) | Activity (Candida albicans [1]) | Activity (Aspergillus niger [2]) | Activity (Mucor mucedo [3]) | Activity [4] | further results
 |  |  |  |  |  |  |  |  |  |  |  |  |  |  |  | C/C=C/C(=O)OCCC | inactive | inactive | inactive | inactive | 
2 | < 1 | < 1 | < 1 | 2 (≈ 1.8 µM) | 5 | 5 (≈ 4.51 µM) | 7 | < 1 | < 1 | < 1 | < 1 | < 1 | < 1 | 3 (≈ 2.7 µM) | 9 | CC1/C=C/C=C/C=C/C=C/C=C/C=C/C=C/C(OC2O[C@H](C)[C@@H](O)[C@H](N)[C@@H]2O)CC(O)C(C(=O)O)C(O)CC(=O)CC(O)CC(O)CC(O)CC(=O)CCCC(=O)CC(=O)OC1C(C)CC(C)C(O)CC(=O)c1ccc(N)cc1 (some centres undefined) |  |  |  |  | 
90 | 16 (≈ 54 µM) | 80 | 30 (≈ 101 µM) |  |  |  |  | 14 (≈ 47.3 µM) | 40 | 14 (≈ 47.3 µM) | 50 | < 1 | 8 | 3 (≈ 10.1 µM) | 20 | CCCCCCOC(=O)/C=C/CI |  |  |  |  | MIC100 (Aspergillus niger [9]): inactive; MIC100 (Aspergillus niger [10]): inactive; MIC100 (Aspergillus niger [11]): inactive; MIC100 (Aspergillus niger [12]): inactive
< 1 | < 1 | < 1 | < 1 | < 1 | < 1 | < 1 | < 1 | < 1 | < 1 | < 1 | < 1 | < 1 | < 1 | < 1 | < 1 | C[C@@H]1[C@H](O)[C@@H](C)/C=C/C=C/C=C/C=C/C=C/C=C/C=C/[C@H](O[C@@H]2O[C@H](C)[C@@H](O)[C@H](N)[C@@H]2O)C[C@@H]2O[C@](O)(C[C@@H](O)C[C@@H](O)[C@H](O)CC[C@@H](O)C[C@@H](O)CC(=O)O[C@H]1C)C[C@H](O)[C@H]2C(=O)O [AMPHOTERICIN B] |  |  |  |  | 
 |  |  |  |  |  |  |  |  |  |  |  |  |  |  |  | C/C=C/C(=O)OC | inactive | inactive | inactive | inactive | 
30 | 10 (≈ 37.3 µM) | 20 | 12 (≈ 44.8 µM) | 30 (≈ 112 µM) | 70 | 20 (≈ 74.6 µM) | 70 | 2 (≈ 7.46 µM) | 5 | 4 (≈ 14.9 µM) | 7 | < 1 | 3 | < 1 | 7 | CCCCOC(=O)/C=C/CI |  |  |  |  | 
 |  |  |  |  |  |  |  |  |  |  |  |  |  |  |  | C/C=C/C(=O)OCCCCC | inactive | inactive | inactive | inactive | 
40 | 20 (≈ 104 µM) | 30 | 30 (≈ 155 µM) | 80 (≈ 414 µM) | 90 | 70 (≈ 363 µM) | 80 | 5 (≈ 25.9 µM) | 7 | 6 (≈ 31.1 µM) | 7 | < 1 | 2 | 2 (≈ 10.4 µM) | 4 | CCOC(=O)/C=C/CBr |  |  |  |  | 
18 | 16 (≈ 70.8 µM) | 30 | 20 (≈ 88.5 µM) | 30 (≈ 133 µM) | 40 | 30 (≈ 133 µM) | 40 | 9 (≈ 39.8 µM) | 10 | 9 (≈ 39.8 µM) | 8 | < 1 | 3 | 2 (≈ 8.85 µM) | 4 | COC(=O)/C=C/CI |  |  |  |  | 
 |  |  |  |  |  |  |  | 60 (≈ 446 µM) | 80 | 80 (≈ 595 µM) | 90 | 4 (≈ 29.7 µM) | 40 | 60 (≈ 446 µM) | 60 | COC(=O)/C=C/CCl |  |  |  |  | MIC100 (Candida albicans [5]): inactive; MIC100 (Candida albicans [6]): inactive; MIC100 (Candida albicans [7]): inactive; MIC100 (Candida albicans [8]): inactive; MIC100 (Aspergillus niger [9]): inactive; MIC100 (Aspergillus niger [10]): inactive; MIC100 (Aspergillus niger [11]): inactive; MIC100 (Aspergillus niger [12]): inactive
 |  |  |  |  |  |  |  |  |  |  |  |  |  |  |  | COC(=O)/C=C/CF |  |  |  |  | MIC100 (Candida albicans [5]): inactive; MIC100 (Candida albicans [6]): inactive; MIC100 (Candida albicans [7]): inactive; MIC100 (Candida albicans [8]): inactive; MIC100 (Aspergillus niger [9]): inactive; MIC100 (Aspergillus niger [10]): inactive; MIC100 (Aspergillus niger [11]): inactive; MIC100 (Aspergillus niger [12]): inactive; MIC100 (Mucor mucedo [13]): inactive; MIC100 (Mucor mucedo [14]): inactive; MIC100 (Mucor mucedo [15]): inactive; MIC100 (Mucor mucedo [16]): inactive; MIC100 [17]: inactive; MIC100 [18]: inactive; MIC100 [19]: inactive; MIC100 [20]: inactive
 |  |  |  |  |  |  |  |  |  |  |  |  |  |  |  | C/C=C/C(=O)OCCCCCC | inactive | inactive | inactive | inactive | 
